Screening data as filed in PubChem.
Shown are actives, neighbours in structure and some others; about 1.3% of the full set was active somewhere.
PfG6PD inh: PfG6PD (Plasmodium falciparum) enzyme inhibition | PfGluPho enzyme, NADPH resazurin-diaphorase fluorescence | inhibition, % at 20 µM | 0.78% of 350,000 active;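 active = inhibition reaching at least a set limit at 20 µM in the primary screen, cut at about 59% in these data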
Diaph inh CS: counter-screen for diaphorase-based assays: diaphorase inhibitors and chemical oxidizers; diaphorase resazurin-to-resorufin fluorescence, NADH, 16 min; bacterial (C. kluyveri) enzyme, not human; inhibition, % at 20 µM; 0.69% of 190,000 active;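 active = primary screen inhibition at 20 µM above a set limit, cut at about 50% in these data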
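System: Bacterial diaphorase enzyme (C. kluyveri) | Incubation: 16-min room-temperature incubation before reading | Benchmarks: No-NADH positive control and DMSO neutral control | Measured by: Resorufin fluorescence 544/590 nm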
Diaph act CS: counter-screen for diaphorase-based assays: diaphorase activators and chemical reducers | 0.005% of 190,000 active | AID 1229 | activation factor at 20 µM | Diaphorase/resazurin coupled assay, resorufin fluorescence, 16 min; active compounds read high; 1 = vehicle wells, 0 = NADH-free wells;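 active = diaphorase activity raised at least twofold by the compound at 20 µM; inactive = activation factor below 2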
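Material: purified diaphorase enzyme from Clostridium kluyveri / Medium: HEPES pH 7.4 buffer with MgCl2 and Tween 20 / Schedule: enzyme reaction of 16 min at room temperature / Measured by: resorufin fluorescence, excitation 544 nm, emission 590 nm / Evaluation: rise in resorufin formation, marking diaphorase activation or chemical reduction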
G6PDH CS: inhibits Leuconostoc G6PDH, flagging false hits in G6PDH-based assays. Purified L. mesenteroides G6PDH, diaphorase/resazurin coupled fluorescence, 45 min. inhibition, % at 5 µM. 0.12% of 200,000 active; in the data active = inhibition above about 50%
HKDC1 inhibitor: inhibitors of human hexokinase HKDC1 | Q2TB90 | recombinant HKDC1, G6PDH/diaphorase resazurin coupled fluorescence | inhibition, % at 20 µM | 0.16% of 340,000 active;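 active = inhibition above about 35% when tested at 20 µM, limit read from the data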
Target sequence (Q2TB90 whole entry, looked up): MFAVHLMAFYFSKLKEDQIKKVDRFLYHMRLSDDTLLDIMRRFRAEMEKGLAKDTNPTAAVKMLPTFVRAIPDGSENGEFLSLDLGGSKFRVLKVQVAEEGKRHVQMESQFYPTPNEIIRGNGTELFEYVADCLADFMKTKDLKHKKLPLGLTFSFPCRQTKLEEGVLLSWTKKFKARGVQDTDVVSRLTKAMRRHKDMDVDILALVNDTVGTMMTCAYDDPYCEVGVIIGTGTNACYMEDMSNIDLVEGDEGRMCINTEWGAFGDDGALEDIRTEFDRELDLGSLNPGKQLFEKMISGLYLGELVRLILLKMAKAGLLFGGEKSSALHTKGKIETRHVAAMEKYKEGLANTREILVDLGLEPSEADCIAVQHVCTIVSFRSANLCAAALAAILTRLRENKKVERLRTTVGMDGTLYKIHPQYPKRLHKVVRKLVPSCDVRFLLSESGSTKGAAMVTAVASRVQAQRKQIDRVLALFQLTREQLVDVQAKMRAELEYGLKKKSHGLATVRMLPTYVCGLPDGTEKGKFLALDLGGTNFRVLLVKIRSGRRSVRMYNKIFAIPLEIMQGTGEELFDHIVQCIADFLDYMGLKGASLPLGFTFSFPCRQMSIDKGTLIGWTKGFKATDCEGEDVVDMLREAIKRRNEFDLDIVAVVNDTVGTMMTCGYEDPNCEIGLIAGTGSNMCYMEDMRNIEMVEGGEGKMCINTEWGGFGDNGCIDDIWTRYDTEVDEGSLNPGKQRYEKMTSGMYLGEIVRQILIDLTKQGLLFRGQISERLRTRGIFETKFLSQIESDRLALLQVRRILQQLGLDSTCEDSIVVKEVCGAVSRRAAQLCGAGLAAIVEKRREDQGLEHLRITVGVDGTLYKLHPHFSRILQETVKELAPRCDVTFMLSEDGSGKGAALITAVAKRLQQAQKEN
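Material – in-house recombinant HK5 (HKDC1) enzyme · Quantity – HKDC1 at 5 µg/mL · Buffer or medium – pH 8.0 Tris buffer with 10 mM MgCl2 · Reagent – glucose with 1 mM ATP · Dosing – single 20 µM dose · Times – reaction time 90 min, room temperature, protected from light · Technique – resorufin fluorescence at 613 nm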
PfG6PD confirm: PfG6PD inhibition, single-dose confirmed; shares compounds with PfG6PD inh; recombinant PfGluPho, NADPH-diaphorase-resazurin fluorescence; inhibition, % at 20 µM; 34% of 2,400 active; AID 504753;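 active = inhibition of at least 50% at 20 µM in any single replicate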
Diaph ctr 10uM: diaphorase inhibition or oxidation at 10 uM NADPH; 39% of 820 active; shares compounds with PfG6PD inh; inhibition, % at 20 µM; diaphorase-coupled resazurin reduction, fluorescence, NADPH 10 uM; AID 504862;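 active = average inhibition reaching 50% or more with the compound at 20 µM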;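 also: resorufin red fluorescence formed as diaphorase reduces resazurin using NADPH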
Diaph ctr 30uM: counter-screen for P. falciparum G6PD inhibitors: diaphorase inhibitors, oxidizers | shares compounds with PfG6PD inh | inhibition, % at 20 µM | Diaphorase/resazurin coupled assay, resorufin fluorescence, 30 uM NADPH | 29% of 820 active;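 active = inhibition averaging 50% or more, tested at 20 µM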
A number is an active result; - = inactive; . = no result given.

SMILES | PfG6PD inh | Diaph inh CS | Diaph act CS | G6PDH CS | HKDC1 inhibitor | PfG6PD confirm | others
O=C1NC(=S)S/C1=C/c1ccc(N2CCOCC2)o1 | - | - | - | - | - | .
O=C(CSc1ccccn1)Nc1nonc1[N+](=O)[O-] | 112 | . | . | . | - | 110 | Diaph ctr 10uM=87;Diaph ctr 30uM=91
COc1ccc2nc(NC(=O)C34CC5CC(CC(NC(C)=O)(C5)C3)C4)sc2c1 | - | . | . | . | - | .
Cn1cc([N+](=O)[O-])c(C(=O)Nc2ccc(-c3nc4ccccc4[nH]3)cc2)n1 | - | - | - | - | - | .
COc1ccc(C(=O)C2CCN(C(=O)c3ccco3)CC2)cc1 | - | - | - | - | - | .
CC(NC(=O)c1ccco1)c1nc(-c2ccc(C(C)(C)C)cc2)no1 (centres undefined) | 66 | . | . | . | - | -
O=S(=O)(Cc1cccc(F)c1)c1c[nH]c2ccccc12 | 86 | - | - | - | - | -
CCOC(=O)c1cc2c(=O)n3cccc(C)c3nc2n(Cc2ccco2)c1=NC(=O)c1cccnc1 | 60.5 | - | - | - | - | -
Cn1c(N)c(C(=O)COC(=O)C2CCC(C(C)(C)C)CC2)c(=O)n(C)c1=O (centres undefined) | - | - | - | - | - | .
Cc1cc(C)n(-c2ccc(NC(=O)C3CCCCN3C(=O)c3ccoc3C)cc2)n1 (centres undefined) | - | . | . | . | - | .
Cc1ccc2nc(-c3ccc4c(c3)NC(=O)CO4)cn2c1 | 104 | . | . | . | - | -
Cc1nnc(Sc2cc(NCCO)c([N+](=O)[O-])c3nonc23)s1 | 86 | - | - | - | - | 68 | Diaph ctr 10uM=-;Diaph ctr 30uM=-
COc1ccc(OC)c(NC(=O)CSc2ncccn2)c1 | - | - | - | - | - | .
CC(C(=O)NCC(=O)Nc1ccc(F)c(F)c1F)N1CCN(c2ccc(O)cc2)CC1 (centres undefined) | 70 | . | . | . | - | -
CCNC(=O)C(=O)NCCC1CCCCN1S(=O)(=O)c1cccs1 (centres undefined) | - | . | . | . | - | .
Cc1ccc(-c2cc(-c3ccccc3)c(C#N)c(N)n2)o1 | 83 | - | - | - | - | -
Cc1cccc(C#N)c1NC1=CC(=O)CC(C)(C)C1 | - | - | - | - | - | .
COc1ccc(-c2nc(N)ncc2-c2ccccc2OC)c(O)c1 | 74 | . | . | . | - | -
Cc1ccc(S(=O)(=O)SC/C=C/CSS(=O)(=O)c2ccc(C)cc2)cc1 | 116 | . | . | . | - | 66 | Diaph ctr 10uM=-;Diaph ctr 30uM=-
COC1(OC)C(=N/O)/C(=N\O)CCC1O (centres undefined) | - | - | - | - | - | .
CN(C)c1ccc2nc3ccc(=O)cc-3sc2c1 | 78 | . | . | . | . | 49 | Diaph ctr 10uM=-;Diaph ctr 30uM=-
CCOc1ccc(C(F)(F)F)cc1NC(C)=O | - | - | - | - | - | .
c1ccc(OCc2nnc3n2N=C(c2ccccc2)CS3)cc1 | 100 | - | - | - | - | 58 | Diaph ctr 10uM=-;Diaph ctr 30uM=-
CCOC(=O)c1c(C)oc2c1c1c(c3ccccc32)OCN(CCCC(=O)O)C1 | - | . | . | . | - | .
O=C(COc1ccccc1)Nc1nc(-c2cccs2)cs1 | - | - | - | - | - | .
SMILES | PfG6PD inh | Diaph inh CS | Diaph act CS | G6PDH CS | HKDC1 inhibitor | PfG6PD confirm | others
Cc1ccc(C)c(NC(=S)Nc2cccc3cnccc23)c1 | 101 | 55 | - | - | - | -
COc1cccc(OC)c1C(=O)Nc1cc2c(cc1N1CCOCC1)n(C)c(=O)n2C | - | . | . | . | - | .
COc1cccc(C(=O)Nc2ccc(Cl)c(C(F)(F)F)c2)c1 | 65 | - | - | - | - | -
CC(Cc1ccc(O)c(O)c1)C(C)Cc1ccc(O)c(O)c1 (centres undefined) | 84.2 | . | . | . | - | 61.1 | Diaph ctr 10uM=-;Diaph ctr 30uM=-
Cc1ccc(-c2cc(C(=O)N3CC(C)CC(C)C3)c3ccccc3n2)o1 (centres undefined) | - | . | . | . | - | .
Cc1nn(-c2cccc([N+](=O)[O-])c2)c(N)c1-c1ccccc1 | - | - | - | - | - | .
CCC(=O)NC1=C(Cl)C(=O)C(NC(=O)CC)=C(Cl)C1=O | 114 | . | . | . | - | 114 | Diaph ctr 10uM=98;Diaph ctr 30uM=97
Oc1cccc2c(NC(=S)Nc3ccc(OC(F)F)cc3)cccc12 | 62.1 | - | - | - | - | -
O=C(O)/C=C/c1ccc(S(=O)(=O)NCc2cccnc2)cc1 | - | . | . | . | - | .
COc1ccccc1Nc1nnc(SCc2cc(=O)n3cc(C)ccc3n2)s1 | 69.3 | - | - | - | - | -
CC(C(=O)Nc1cc([N+](=O)[O-])ccc1Cl)N1CCN(c2ccc(O)cc2)CC1 (centres undefined) | 60 | - | - | - | - | -
CC(=O)c1ccc(C(=O)N2CCc3c([nH]c4ccccc34)C2c2ccccn2)s1 (centres undefined) | - | - | - | - | - | .
O=c1c2ccc(F)cc2sn1-c1ccccc1 | 128 | . | . | . | . | 106 | Diaph ctr 10uM=-;Diaph ctr 30uM=-
CCc1ccccc1N1CSC2=C(C#N)C(c3ccccc3F)CC(=O)N2C1 (centres undefined) | 74.1 | - | - | - | - | 51.0 | Diaph ctr 10uM=-;Diaph ctr 30uM=-
NC(=O)C1CCN(CC(=O)Nc2nccs2)CC1 | - | . | . | . | - | .
CCN(CC)c1ccc(C(NC(=O)C(C)C)c2ccc3cccnc3c2O)cc1 (centres undefined) | - | . | . | . | . | .
CC(C)(C)[C@H]1C=C(C(=O)N2CCN(Cc3ccccc3)CC2)O[C@@H](OCc2ccc(CO)cc2)C1 | - | - | - | - | - | .
CC(C)c1nc2ccccc2n1CCC(=O)O | - | - | - | - | - | .
O=S(=O)(Nc1ccccc1N1CCCCC1)c1ccc(F)cc1 | 69 | . | . | . | - | -
CC(OC(=O)C1=Cc2ccccc2OC1)C(=O)NC(C)(C)C (centres undefined) | - | - | - | - | - | .
CC(=S)/C=C1\Sc2ccccc2N1C | - | - | - | - | - | .
Cc1ccc(-c2nn(-c3ccccc3)cc2/C=N/NC(=O)c2ccncc2)o1 | 60 | - | - | - | - | -
Cc1ccc2nc(SCC(=O)NC3CCCc4ccccc43)[nH]c2c1 (centres undefined) | 75 | - | - | - | - | 59 | Diaph ctr 10uM=64;Diaph ctr 30uM=-
O=[N+]([O-])c1ccc(NN=C(Oc2ccccc2)c2ccc([N+](=O)[O-])cc2)cc1 | - | . | . | . | . | .
O=[N+]([O-])c1ccc(-c2c[nH]c(=S)[nH]2)cc1 | 64 | . | . | . | - | -
SMILES | PfG6PD inh | Diaph inh CS | Diaph act CS | G6PDH CS | HKDC1 inhibitor | PfG6PD confirm | others
CC(=O)c1cccc(NC(=S)Nc2cccc3ccccc23)c1 | - | . | . | . | - | .
Cc1ccc(NS(=O)(=O)c2cccc3cccnc23)cc1Cl | - | . | . | . | - | .
O=S(=O)(Nc1c(O)ccc2ccccc12)c1ccccc1 | 74.9 | . | . | . | - | 51.6 | Diaph ctr 10uM=-;Diaph ctr 30uM=-
Cc1nc(NS(=O)(=O)c2ccccc2)sc1C(=O)N/N=C/c1ccccc1 | 74 | . | . | . | - | -
c1nc(SSc2ncnc3nc[nH]c23)c2[nH]cnc2n1 | 118 | . | . | . | - | 108 | Diaph ctr 10uM=-;Diaph ctr 30uM=-
CC1(C)Cc2[nH]c(=S)c(C#N)cc2CO1 | 63 | - | - | - | - | -
O=c1[nH]c2cc3c(cc2cc1CN(Cc1ccccc1)Cc1nnnn1Cc1ccco1)OCCO3 | 76 | - | - | - | - | -
